Activity calls are given as the source filed them. The rule behind the calls is not given here.
What was measured:
[1] = Inhibition of Wnt/beta-Catenin signaling (unknown origin) expressed in recombinant human Wnt-3a-induced Wnt-HEK293 cells incubated for 24 hrs by luciferase reporter gene assay; type: cell-based
Outline: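 Stably transfected Wnt-HEK293 cells, 2000/well in DMEM + 10% FBS, incubated overnight at 37 °C. Compounds pin-transferred, then recombinant human Wnt-3a added (200 ng/mL stock); unstimulated control wells received medium. After 24 h at 37 °C, ONE-Glo luminescence read after 30 min at room temperature; CellTiter-Fluor viability read in parallel. IC50 reported as mean ± SD of three independent experiments.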

[2] = Inhibition of Wnt/beta-Catenin signaling in human SW480 cells incubated for 24 hrs by TCF/LEF dual-luciferase reporter assay; type: cell-based; conditions: SW480, 24 h
Outline: (§1)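 SW480 or SW620 cells seeded at 200,000/well and transiently transfected 24 h later with TOPflash firefly luciferase plus pRLTK-Renilla using lipofectamine 2000. After 16 h the medium was replaced with compound at a range of concentrations, three replicates each. Dual firefly/Renilla luciferase read 24 h later.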

[3] = Toxicity in C57BL/6 mouse assessed as effect on BUN level at 100 mg/kg/day, ip for 21 days; type: organism-based; conditions: in vivo, 504 h
[4] = species on record: Homo sapiens; test: Inhibition of Wnt/beta-Catenin signaling in human SW620 cells assessed as reduction in MMP7 mRNA expression at 10 uM incubated for 24 hrs by real-time PCR analysis; type: cell-based
Outline: (§2)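 SW620 cells (RPMI 1640, 10% FBS) in 6-well plates, incubated 24 h, then treated with compound at several concentrations, three replicates each, for 24 h. Total RNA isolated with Trizol/phenol-chloroform; 2 µg reverse transcribed; Wnt target gene mRNA quantified by PCR.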

[5] = Toxicity in C57BL/6 mouse assessed as effect on total protein level at 100 mg/kg/day, ip for 21 days; type: organism-based; conditions: in vivo, 504 h
[6] = species on record: Homo sapiens; test: Inhibition of Wnt/beta-Catenin signaling in human SW620 cells assessed as reduction in c-Myc mRNA expression at 10 uM incubated for 24 hrs by real-time PCR analysis; type: cell-based; outline: as §2
[7] = target: T1, AMP-activated protein kinase, AMPK (Homo sapiens) (UniProt P54646+O43741+P54619+Q9UGJ0+Q9Y478+Q13131+Q9UGI9); test: Activation of AMPK in human SW620 cells assessed as increase in ACC phosphorylation incubated for 24 hrs by Western blot analysis; type: cell-based
Outline: (§3)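 SW620 cells in RPMI 1640 with 10% FBS, treated over a concentration range. Lysed in RIPA with protease inhibitors, 20 µL of 2 mg/mL protein run on 7.5% SDS-PAGE, transferred to nitrocellulose, blocked in 5% BSA. Rabbit primaries (Axin-1, ACC, pACC, AMPK, pAMPK at 1:1,000; β-actin 1:2,000) overnight at 4 °C, HRP secondary 1:8000 for 2 h, ECL.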

[8] = target: Ribosomal protein S6 kinase alpha-3 (Homo sapiens) (UniProt P51812); test: Inhibition of RPS6KA3 (unknown origin) at 1000 nM relative to control
Chain of Ribosomal protein S6 kinase alpha-3 (Homo sapiens) (P51812 whole entry): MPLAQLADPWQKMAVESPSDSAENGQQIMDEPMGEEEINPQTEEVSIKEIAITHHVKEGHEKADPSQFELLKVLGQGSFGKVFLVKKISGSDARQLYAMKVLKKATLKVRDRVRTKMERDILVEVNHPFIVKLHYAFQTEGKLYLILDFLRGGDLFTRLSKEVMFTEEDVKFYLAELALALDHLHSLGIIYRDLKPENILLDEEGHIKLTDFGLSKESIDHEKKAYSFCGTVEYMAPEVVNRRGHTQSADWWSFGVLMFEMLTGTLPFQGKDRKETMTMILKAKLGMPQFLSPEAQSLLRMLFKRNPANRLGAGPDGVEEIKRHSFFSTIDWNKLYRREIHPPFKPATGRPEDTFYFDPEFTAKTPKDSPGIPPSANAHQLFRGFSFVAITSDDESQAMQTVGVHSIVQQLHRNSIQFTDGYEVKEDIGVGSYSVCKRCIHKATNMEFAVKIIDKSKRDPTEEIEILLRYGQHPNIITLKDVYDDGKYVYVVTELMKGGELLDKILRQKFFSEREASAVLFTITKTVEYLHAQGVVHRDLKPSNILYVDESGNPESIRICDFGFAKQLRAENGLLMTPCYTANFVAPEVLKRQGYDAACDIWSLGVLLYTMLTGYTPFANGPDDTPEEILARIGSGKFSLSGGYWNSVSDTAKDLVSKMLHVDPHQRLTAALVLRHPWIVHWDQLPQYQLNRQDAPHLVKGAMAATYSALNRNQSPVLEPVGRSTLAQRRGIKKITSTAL
Outline: (§4)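 Single-concentration screen at 1000 nM against a 273-kinase panel, reported as percent inhibition.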

[9] = test system: SW-620; test: Induction of apoptosis in human SW620 cells incubated for 48 hrs by AAD-7 and FITC-annexin-V staining based flow cytometry; type: functional, cell-based
Outline: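 Cells treated with a range of concentrations or DMSO for 48 h. Stained with FITC annexin V/7-AAD and analysed by flow cytometry.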

[10] = Toxicity in C57BL/6 mouse assessed as effect on body weight at 100 mg/kg/day, ip for 21 days; type: organism-based; conditions: in vivo, 504 h
[11] = species on record: Homo sapiens; test: Inhibition of Wnt/beta-Catenin signaling in human SW620 cells assessed as reduction in S100A4 mRNA expression at 10 uM incubated for 24 hrs by real-time PCR analysis; type: cell-based; outline: as §2
[12] = target: T1, AMP-activated protein kinase, AMPK (Homo sapiens); test: Activation of AMPK in HEK293 cells with Axin-1 knockdown assessed as increase in AMPK phosphorylation at T172 residue at 10 uM incubated for 24 hrs by Western blot analysis; type: cell-based
[13] = target: Maternal embryonic leucine zipper kinase (Homo sapiens) (UniProt Q14680); test: Inhibition of MELK (unknown origin) at 1000 nM relative to control; outline: as §4
Chain of Maternal embryonic leucine zipper kinase (Homo sapiens) (Q14680 whole entry, looked up): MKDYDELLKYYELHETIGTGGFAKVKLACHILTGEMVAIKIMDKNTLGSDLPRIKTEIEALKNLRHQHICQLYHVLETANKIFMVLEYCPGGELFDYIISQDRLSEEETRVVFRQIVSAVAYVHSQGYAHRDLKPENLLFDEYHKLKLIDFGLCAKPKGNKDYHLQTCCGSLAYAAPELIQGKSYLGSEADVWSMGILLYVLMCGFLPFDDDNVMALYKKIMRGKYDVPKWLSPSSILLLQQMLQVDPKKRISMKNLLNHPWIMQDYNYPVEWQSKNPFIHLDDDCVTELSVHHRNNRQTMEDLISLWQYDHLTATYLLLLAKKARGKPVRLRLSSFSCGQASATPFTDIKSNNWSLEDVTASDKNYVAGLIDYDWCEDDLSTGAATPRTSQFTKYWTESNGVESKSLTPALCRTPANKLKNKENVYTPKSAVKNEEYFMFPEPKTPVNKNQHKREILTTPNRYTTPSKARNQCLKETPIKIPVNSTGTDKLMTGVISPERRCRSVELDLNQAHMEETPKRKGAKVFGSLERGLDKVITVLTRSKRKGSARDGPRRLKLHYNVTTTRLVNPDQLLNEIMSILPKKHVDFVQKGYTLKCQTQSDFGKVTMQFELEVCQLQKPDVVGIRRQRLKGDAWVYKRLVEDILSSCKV

[14] = test system: SW-620; test: Induction of apoptosis in human SW620 cells assessed as necrotic cells level at 10 uM incubated for 48 hrs by AAD-7 and FITC-annexin-V staining based flow cytometry (reference value: 0.027%); type: functional
[15] = test system: SW-620; test: Induction of apoptosis in human SW620 cells assessed as early apoptotic cells level at 10 uM incubated for 48 hrs by AAD-7 and FITC-annexin-V staining based flow cytometry (reference value: 18.6%); type: functional
[16] = test system: SW-620; test: Induction of apoptosis in human SW620 cells assessed as necrotic cells level at 3 uM incubated for 48 hrs by AAD-7 and FITC-annexin-V staining based flow cytometry (reference value: 0.027%); type: functional
[17] = Inhibition of Wnt/beta-Catenin signaling in human SW620 cells incubated for 24 hrs by TCF/LEF dual-luciferase reporter assay; type: cell-based; conditions: SW-620, 24 h; outline: as §1
[18] = target: Proto-oncogene tyrosine-protein kinase Src (Homo sapiens) (UniProt P12931); test: Inhibition of SRC (unknown origin) at 1000 nM relative to control; outline: as §4
Chain of Proto-oncogene tyrosine-protein kinase Src (Homo sapiens) (P12931 2-536 limits assumed): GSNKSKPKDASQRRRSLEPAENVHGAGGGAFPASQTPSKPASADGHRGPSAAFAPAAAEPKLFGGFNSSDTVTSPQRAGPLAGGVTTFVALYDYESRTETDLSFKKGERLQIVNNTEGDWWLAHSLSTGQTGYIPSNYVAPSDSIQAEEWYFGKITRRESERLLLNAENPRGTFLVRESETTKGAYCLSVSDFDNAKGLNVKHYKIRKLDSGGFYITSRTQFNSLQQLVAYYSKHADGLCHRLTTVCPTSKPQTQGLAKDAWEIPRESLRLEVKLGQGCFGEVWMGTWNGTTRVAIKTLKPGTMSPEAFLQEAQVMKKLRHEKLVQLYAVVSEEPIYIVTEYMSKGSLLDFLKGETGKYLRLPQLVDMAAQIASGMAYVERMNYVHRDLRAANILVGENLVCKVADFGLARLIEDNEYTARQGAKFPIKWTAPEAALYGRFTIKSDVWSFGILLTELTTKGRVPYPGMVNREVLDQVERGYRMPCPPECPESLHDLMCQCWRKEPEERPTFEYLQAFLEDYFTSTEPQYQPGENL

[19] = test system: SW-620; test: Antitumor activity against human SW620 cells xenografted in nude mouse assessed as reduction in tumor weight at 50 mg/kg, ip QD for 32 consecutive days; type: functional, organism-based
Outline: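 Six-week-old nude mice injected subcutaneously with 2×10^6 SW620 cells. Randomised at mean tumor volume 100–200 mm³ (n=6/group). Given 10 or 50 mg/kg ip daily for 32 consecutive days; vehicle 10% DMSO, 10% Kolliphor, 80% saline. Tumor volume measured every other day. Tumors weighed after euthanasia at day 32. t test against vehicle.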

[20] = target: Serine/threonine-protein kinase Nek6 (Homo sapiens) (UniProt Q9HC98); test: Inhibition of NEK6 (unknown origin) at 1000 nM relative to control; outline: as §4
Chain of Serine/threonine-protein kinase Nek6 (Homo sapiens) (Q9HC98 whole entry): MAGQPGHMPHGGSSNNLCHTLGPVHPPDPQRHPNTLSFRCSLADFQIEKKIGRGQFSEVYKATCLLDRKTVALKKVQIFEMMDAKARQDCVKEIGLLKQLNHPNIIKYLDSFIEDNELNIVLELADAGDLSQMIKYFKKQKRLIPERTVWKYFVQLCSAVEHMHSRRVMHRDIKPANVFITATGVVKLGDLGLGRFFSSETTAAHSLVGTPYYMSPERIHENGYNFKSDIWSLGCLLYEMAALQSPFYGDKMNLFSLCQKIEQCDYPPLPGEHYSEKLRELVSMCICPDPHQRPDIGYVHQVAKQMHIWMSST

[21] = Oral bioavailability in C57BL/6J mouse at 5 mg/kg by UPLC-MS analysis; type: ADME, organism-based; conditions: in vivo
Outline: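 Male C57BL/6J mice, 2–3 months old, 23–26 g. Single 5 mg/kg dose in 5% Kolliphor in saline, IV (n = 3) or oral gavage (n = 5). Tail-vein blood taken at 0.25, 0.5, 1, 4, 8 and 12 h and centrifuged to plasma. Analysed by LC-MS/MS (QTRAP 4000, C18 column); parameters from non-compartmental analysis.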

[22] = Toxicity in C57BL/6 mouse assessed as effect on ALT level at 100 mg/kg/day, ip for 21 days; type: organism-based; conditions: in vivo, 504 h
[23] = test system: SW-620; test: Induction of Axin-1 protein expression in human SW620 cells by Western blot analysis; type: functional, cell-based; outline: as §3
[24] = target: Glycogen synthase kinase-3 alpha (Homo sapiens) (UniProt P49840); test: Inhibition of GSK3A (unknown origin) at 1000 nM relative to control; outline: as §4
Chain of Glycogen synthase kinase-3 alpha (Homo sapiens) (P49840 2-483 limits assumed): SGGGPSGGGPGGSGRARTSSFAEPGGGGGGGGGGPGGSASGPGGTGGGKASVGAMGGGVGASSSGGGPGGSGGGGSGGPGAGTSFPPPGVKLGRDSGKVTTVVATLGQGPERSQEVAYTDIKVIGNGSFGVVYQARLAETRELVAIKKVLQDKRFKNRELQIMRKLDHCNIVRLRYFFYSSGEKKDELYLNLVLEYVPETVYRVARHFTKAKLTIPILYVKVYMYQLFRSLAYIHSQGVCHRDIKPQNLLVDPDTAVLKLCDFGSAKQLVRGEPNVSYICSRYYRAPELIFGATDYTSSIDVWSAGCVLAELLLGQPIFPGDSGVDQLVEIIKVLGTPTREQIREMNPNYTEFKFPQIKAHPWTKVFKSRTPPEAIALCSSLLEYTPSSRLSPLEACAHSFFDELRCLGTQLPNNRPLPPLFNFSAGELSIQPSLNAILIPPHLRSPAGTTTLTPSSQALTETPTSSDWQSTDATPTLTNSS

[25] = Toxicity in C57BL/6 mouse assessed as effect on glucose level at 100 mg/kg/day, ip for 21 days; type: organism-based; conditions: in vivo, 504 h

IC50 [1]: 2.3 nM
IC50 [2]: 1.15 nM
Activity [7]: Dose-dependent effect
inhibition [8]: 39%
Activity [12]: inactive
inhibition [13]: Active
IC50 [17]: 0.194 nM
inhibition [18]: Active
inhibition [20]: Active
bioavailability [21]: 22.9%
inhibition [24]: Active
SMILES: Cc1c(C(=O)Nc2ccc3ccccc3n2)cnn1-c1ccccc1Br
Activity [3]: Non-Toxic
inhibition [4]: Active
Activity [5]: Non-Toxic
inhibition [6]: Active
Activity [9]: Dose-dependent effect
Activity [10]: Non-Toxic
inhibition [11]: Active
Activity [14]: 0.00722%
Activity [15]: 57.9%
Activity [16]: 0.048%
Activity [19]: Active
Activity [22]: Non-Toxic
Activity [23]: Dose-dependent effect
Activity [25]: Non-Toxic

— ChEMBL document CHEMBL4414663, “Pyrazole-4-Carboxamide (YW2065): A Therapeutic Candidate for Colorectal Cancer via Dual Activities of Wnt/β-Catenin Signaling Inhibition and AMP-Activated Protein Kinase (AMPK) Activation” (J Med Chem, 2019)
